Measurements published in ChEMBL document CHEMBL5126644, “Synthesis and Structural Characterization of Novel Trihalo-sulfone Inhibitors of WNK1” (ACS Med Chem Lett, 2022).
Active and inactive are the calls of the source. No cut-off for these calls is given here.

Key:
[1] = biological target: T1, Serine/threonine-protein kinase WNK1 (Homo sapiens, UniProt Q9H4A3); assay: Inhibition of TEV cleavage site-fused His6-tagged WNK1 (194 to 483 residues) (unknown origin) expressed in Rosetta (DE3) cells using GST-OSR1(314 to 344) peptide as substrate incubated for 2 hrs by kinase-glo luminescence assay
Target sequence in this assay (Q9H4A3 whole entry, the tested form may be a part): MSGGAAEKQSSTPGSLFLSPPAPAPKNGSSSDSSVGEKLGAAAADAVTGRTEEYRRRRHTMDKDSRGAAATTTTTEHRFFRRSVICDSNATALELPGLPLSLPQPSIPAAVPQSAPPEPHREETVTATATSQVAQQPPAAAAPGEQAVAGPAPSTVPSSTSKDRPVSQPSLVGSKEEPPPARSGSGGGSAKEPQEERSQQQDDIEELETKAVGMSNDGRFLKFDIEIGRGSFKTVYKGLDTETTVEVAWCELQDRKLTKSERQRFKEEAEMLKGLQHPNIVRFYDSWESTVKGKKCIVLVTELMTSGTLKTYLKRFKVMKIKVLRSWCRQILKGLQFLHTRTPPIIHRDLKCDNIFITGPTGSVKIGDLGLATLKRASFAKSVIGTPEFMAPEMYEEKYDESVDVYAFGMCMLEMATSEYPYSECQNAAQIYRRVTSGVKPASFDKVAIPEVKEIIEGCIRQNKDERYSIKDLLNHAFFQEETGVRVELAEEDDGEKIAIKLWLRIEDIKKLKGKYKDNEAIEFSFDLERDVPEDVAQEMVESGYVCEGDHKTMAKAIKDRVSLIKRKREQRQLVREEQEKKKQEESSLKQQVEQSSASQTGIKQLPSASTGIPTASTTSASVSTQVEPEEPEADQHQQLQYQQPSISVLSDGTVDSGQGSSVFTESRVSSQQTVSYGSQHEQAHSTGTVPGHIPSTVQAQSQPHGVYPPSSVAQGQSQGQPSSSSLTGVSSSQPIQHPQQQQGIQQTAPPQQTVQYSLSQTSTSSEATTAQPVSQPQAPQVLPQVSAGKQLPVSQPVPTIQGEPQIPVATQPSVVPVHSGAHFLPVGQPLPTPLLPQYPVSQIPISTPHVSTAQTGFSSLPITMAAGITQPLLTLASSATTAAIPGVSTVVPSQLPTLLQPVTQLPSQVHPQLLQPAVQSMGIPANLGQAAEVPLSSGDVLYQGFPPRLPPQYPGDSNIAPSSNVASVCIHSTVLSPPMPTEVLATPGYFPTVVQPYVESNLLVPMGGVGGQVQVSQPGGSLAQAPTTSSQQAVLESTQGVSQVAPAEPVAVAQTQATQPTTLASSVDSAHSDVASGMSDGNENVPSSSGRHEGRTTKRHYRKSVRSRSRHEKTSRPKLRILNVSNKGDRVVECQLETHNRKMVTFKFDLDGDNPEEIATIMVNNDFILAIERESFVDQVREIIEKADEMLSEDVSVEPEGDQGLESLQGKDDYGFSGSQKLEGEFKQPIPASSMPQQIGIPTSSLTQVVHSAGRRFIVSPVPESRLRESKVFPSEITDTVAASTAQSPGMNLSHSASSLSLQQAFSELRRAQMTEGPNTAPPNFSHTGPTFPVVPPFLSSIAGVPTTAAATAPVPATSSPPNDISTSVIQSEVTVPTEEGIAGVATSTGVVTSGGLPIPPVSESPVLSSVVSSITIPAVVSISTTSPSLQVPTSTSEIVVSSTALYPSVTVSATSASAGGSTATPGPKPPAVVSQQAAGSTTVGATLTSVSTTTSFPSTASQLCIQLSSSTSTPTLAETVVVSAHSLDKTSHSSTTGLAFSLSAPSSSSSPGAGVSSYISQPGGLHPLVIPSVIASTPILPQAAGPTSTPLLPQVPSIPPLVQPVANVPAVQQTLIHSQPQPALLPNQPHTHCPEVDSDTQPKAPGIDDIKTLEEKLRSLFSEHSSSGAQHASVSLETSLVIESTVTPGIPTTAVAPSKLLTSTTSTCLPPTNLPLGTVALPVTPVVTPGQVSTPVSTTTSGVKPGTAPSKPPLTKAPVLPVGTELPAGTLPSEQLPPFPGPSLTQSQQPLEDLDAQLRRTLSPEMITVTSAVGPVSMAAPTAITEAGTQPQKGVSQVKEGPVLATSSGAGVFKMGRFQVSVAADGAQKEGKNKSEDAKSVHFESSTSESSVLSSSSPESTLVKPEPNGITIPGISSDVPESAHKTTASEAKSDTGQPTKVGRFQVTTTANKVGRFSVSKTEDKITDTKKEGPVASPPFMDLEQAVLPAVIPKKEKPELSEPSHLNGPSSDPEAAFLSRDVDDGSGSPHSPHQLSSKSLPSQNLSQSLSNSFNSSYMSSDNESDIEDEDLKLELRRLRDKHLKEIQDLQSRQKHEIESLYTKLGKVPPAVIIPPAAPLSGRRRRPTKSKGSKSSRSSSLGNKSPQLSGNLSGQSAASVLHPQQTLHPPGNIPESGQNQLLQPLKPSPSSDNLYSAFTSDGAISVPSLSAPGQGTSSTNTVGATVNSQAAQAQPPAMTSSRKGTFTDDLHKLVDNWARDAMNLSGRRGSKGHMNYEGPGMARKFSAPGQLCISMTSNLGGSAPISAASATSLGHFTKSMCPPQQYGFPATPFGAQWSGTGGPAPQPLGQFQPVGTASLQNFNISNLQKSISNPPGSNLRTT

[2] = biological target: T1, Serine/threonine-protein kinase WNK1; assay: Inhibition of TEV cleavage site-fused His6-tagged WNK1 (194 to 483 residues) (unknown origin) expressed in Rosetta (DE3) cells using GST-OSR1(314 to 344) peptide as substrate measured after 30 mins by [gamma-32P]-ATP based liquid scintillation counting analysis; type: biochemical
Outline: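 Radiometric kinase assay using [γ-32P]ATP at low enzyme concentration. It was chosen over the luminescence format for more precise IC50 determination.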
Target sequence in this assay (Q9H4A3 whole entry, the tested form may be a part): as above

[3] = biological target: T1, Serine/threonine-protein kinase WNK1; assay: Inhibition of WNK1 (unknown origin) at 10 uM relative to control
Target sequence in this assay (Q9H4A3 whole entry, looked up, the tested form may be a part): as the sequence (Q9H4A3 whole entry, the tested form may be a part) above

[4] = biological target: Serine/threonine-protein kinase WNK2 (Homo sapiens) (UniProt Q9Y3S1); assay: Inhibition of WNK2 (unknown origin) at 10 uM relative to control
[5] = biological target: Mitogen-activated protein kinase 9 (Homo sapiens) (UniProt P45984); assay: Inhibition of JNK2 (unknown origin) at 10 uM
[6] = biological target: Mitogen-activated protein kinase 10 (Homo sapiens) (UniProt P53779); assay: Inhibition of JNK3 (unknown origin) at 10 uM
[7] = biological target: T1, Serine/threonine-protein kinase WNK1; assay: Inhibition of WNK1 in human MDA-MB-231 cells assessed as reduction in OSR1 phosphorylation measured after 24 hrs by Western blot analysis; type: cell-based
Outline: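 Endogenous OSR1 phosphorylation was measured in MDA-MB-231 breast cancer cells. Experiments were run in triplicate, and an IC50 was derived from the phosphorylation read-out.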
Target sequence in this assay (Q9H4A3 whole entry, the tested form may be a part): as above

MDA-MB-231 = assay: Cytotoxicity against human MDA-MB-231 cells assessed as cell viability up to 12 uM measured after 24 hrs; type: toxicity, cell-based; details: mda-mb-231, 24 h
[8] = biological target: Serine/threonine-protein kinase WNK3 (Homo sapiens) (UniProt Q9BYP7); assay: Inhibition of WNK3 (unknown origin) at 10 uM relative to control
Homo sapiens = species on record: Homo sapiens; assay: Selectivity ratio of IC50 for WNK3 (118 to 409 residues) (unknown origin) expressed in Escherichia coli BL21 DE3 to IC50 for TEV cleavage site-fused His6-tagged WNK1 (194 to 483 residues) (unknown origin) expressed in Rosetta (DE3) cells

Serine/threonine-protein kinase WNK3 (Homo sapiens), sequence (Q9BYP7 whole entry, the tested form may be a part): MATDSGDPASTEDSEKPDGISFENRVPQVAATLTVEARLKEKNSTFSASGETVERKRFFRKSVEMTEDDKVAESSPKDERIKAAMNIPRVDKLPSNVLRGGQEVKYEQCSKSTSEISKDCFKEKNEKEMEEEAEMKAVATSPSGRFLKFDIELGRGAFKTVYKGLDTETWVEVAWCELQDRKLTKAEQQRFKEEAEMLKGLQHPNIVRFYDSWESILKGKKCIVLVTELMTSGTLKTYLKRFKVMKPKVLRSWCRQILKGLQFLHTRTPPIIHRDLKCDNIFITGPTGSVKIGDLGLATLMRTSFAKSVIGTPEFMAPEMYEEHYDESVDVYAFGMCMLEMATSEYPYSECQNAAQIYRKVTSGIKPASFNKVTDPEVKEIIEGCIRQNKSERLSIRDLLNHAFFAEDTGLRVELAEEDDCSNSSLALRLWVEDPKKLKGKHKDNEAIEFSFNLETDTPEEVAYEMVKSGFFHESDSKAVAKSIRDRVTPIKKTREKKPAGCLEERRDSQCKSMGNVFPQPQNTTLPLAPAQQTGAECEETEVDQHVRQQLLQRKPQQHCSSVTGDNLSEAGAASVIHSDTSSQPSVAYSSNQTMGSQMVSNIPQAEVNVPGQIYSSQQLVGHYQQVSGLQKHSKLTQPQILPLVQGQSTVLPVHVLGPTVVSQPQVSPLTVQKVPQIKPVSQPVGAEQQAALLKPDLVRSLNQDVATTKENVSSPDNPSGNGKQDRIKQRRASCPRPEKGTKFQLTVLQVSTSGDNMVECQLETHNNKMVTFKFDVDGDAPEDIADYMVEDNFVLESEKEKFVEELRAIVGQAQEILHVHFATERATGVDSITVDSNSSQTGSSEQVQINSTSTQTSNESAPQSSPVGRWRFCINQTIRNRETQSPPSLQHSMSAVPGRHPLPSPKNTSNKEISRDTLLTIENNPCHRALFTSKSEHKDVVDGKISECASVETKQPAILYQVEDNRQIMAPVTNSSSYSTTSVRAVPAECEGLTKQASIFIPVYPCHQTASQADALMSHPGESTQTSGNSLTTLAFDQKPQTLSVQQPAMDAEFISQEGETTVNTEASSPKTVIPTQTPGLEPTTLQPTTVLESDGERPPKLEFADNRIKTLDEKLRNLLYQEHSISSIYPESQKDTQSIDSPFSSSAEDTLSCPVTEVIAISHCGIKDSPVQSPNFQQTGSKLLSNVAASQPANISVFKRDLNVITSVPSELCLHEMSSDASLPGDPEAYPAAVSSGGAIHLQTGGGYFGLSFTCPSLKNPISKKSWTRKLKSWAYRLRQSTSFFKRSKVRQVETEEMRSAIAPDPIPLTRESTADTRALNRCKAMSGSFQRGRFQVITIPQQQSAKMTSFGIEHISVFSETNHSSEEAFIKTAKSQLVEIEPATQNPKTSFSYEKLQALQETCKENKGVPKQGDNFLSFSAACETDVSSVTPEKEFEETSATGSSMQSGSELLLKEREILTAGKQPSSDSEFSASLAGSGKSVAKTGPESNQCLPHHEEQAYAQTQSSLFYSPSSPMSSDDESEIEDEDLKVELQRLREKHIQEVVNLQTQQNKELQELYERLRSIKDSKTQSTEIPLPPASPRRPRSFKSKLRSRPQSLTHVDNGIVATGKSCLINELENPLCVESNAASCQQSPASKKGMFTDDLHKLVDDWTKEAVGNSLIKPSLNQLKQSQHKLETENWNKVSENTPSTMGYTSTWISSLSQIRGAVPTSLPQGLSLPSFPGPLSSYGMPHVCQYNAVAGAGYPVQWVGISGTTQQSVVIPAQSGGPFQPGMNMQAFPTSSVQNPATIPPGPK
Mitogen-activated protein kinase 9 (Homo sapiens), sequence (P45984 whole entry, looked up): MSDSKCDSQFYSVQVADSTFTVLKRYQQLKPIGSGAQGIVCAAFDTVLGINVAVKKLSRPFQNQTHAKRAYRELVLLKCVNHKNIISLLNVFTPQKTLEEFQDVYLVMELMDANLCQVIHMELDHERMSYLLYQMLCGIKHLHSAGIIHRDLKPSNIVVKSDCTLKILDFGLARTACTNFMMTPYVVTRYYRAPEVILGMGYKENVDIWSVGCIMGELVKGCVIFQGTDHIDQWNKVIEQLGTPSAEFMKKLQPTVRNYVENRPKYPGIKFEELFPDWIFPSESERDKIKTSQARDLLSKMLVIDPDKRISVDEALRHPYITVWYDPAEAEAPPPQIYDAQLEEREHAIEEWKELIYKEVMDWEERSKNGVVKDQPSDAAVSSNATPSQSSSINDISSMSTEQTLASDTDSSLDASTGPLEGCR

Structure (SMILES): O=[N+]([O-])c1cc(S(=O)(=O)C(Cl)(Cl)Br)ccc1NCCCc1ccccc1
- IC50 [1]: 79 µM
- IC50 [2]: 6 µM
- inhibition [3]: 20%
- inhibition [4]: 20%
- inhibition [5]: Active
- inhibition [6]: Active

Structure (SMILES): O=S(=O)(c1ccc(NC2CCCCC2)cc1)C(Cl)(Cl)Br
- IC50 [1]: > 1000 µM

Structure (SMILES): O=[N+]([O-])c1cc(S(=O)(=O)C(Cl)(Cl)Cl)ccc1NC1CCCCC1
- IC50 [1]: > 1000 µM

Structure (SMILES): O=[N+]([O-])c1cc(S(=O)(=O)C(Cl)(Cl)Br)ccc1Nc1ccccc1
- IC50 [1]: 76 µM
- IC50 [2]: 7.2 µM

Structure (SMILES): CN1CCN(c2ccc(S(=O)(=O)C(Cl)(Cl)Br)cc2[N+](=O)[O-])CC1
- IC50 [1]: > 1000 µM

Structure (SMILES): O=[N+]([O-])c1ccccc1NC1CCCCC1
- IC50 [1]: > 1000 µM

Structure (SMILES): CS(=O)(=O)c1ccc(NC2CCCCC2)c([N+](=O)[O-])c1
- IC50 [1]: > 1000 µM

Structure (SMILES): O=[N+]([O-])c1cc(S(=O)(=O)C(Cl)(Cl)Br)ccc1NC1CCCC1
- IC50 [1]: 93 µM
- IC50 [2]: 6.5 µM

Structure (SMILES): CCS(=O)(=O)c1ccc(NC2CCCCC2)c([N+](=O)[O-])c1
- IC50 [1]: > 1000 µM

Structure (SMILES): O=[N+]([O-])c1cc(S(=O)(=O)C(F)(F)F)ccc1NC1CCCCC1
- IC50 [1]: > 1000 µM
- IC50 [2]: > 1000 µM

Structure (SMILES): O=[N+]([O-])c1cc(S(=O)(=O)C(Cl)Cl)ccc1NC1CCCCC1
- IC50 [1]: > 1000 µM

Structure (SMILES): O=[N+]([O-])c1cc(S(=O)(=O)C(Cl)(Cl)Br)ccc1NC1CCCCC1
- IC50 [1]: 4 µM
- IC50 [2]: 1.6 µM
- IC50 [7]: 4.3 µM
- Activity (MDA-MB-231): Non-Toxic
- inhibition [3]: 20%
- inhibition [8]: 20%
- Ratio IC50 (Homo sapiens): 10

Structure (SMILES): O=[N+]([O-])c1cc(S(=O)(=O)C(Cl)(Cl)Br)ccc1NCc1ccco1
- IC50 [1]: 15 µM
- IC50 [2]: 5 µM
